Ten compounds from PubChem BioAssay AID1263 (The Scripps Research Institute Molecular Screening Center, 2008) can be followed below.

Structures are written as SMILES. This is one part of the list. Active and inactive are the calls of the source.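 How the source made its calls: active means triplicate mean inhibition exceeding the hit cutoff computed for the primary STAT1 screen (cut at about 35% in these data); inactive means the rest.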

The test can be described thus: STAT1 signaling inhibitors, confirmation, cell-based, HTS, luciferase reporter (AID 1263).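 Further: 0% = DMSO with IFN-gamma and 100% = 300 µM nifuroxazide with IFN-gamma.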 Conditions: NIH 3T3 STAT1-luciferase reporter, IFN-gamma, luminescence; at 5.5 µM; hits give high values. An outline of the steps:
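System – NIH 3T3 STAT1-luciferase reporter cells · Dosing – one dose only · Repeats – three replicates · Read-out basis – % inhibition scaled between DMSO and nifuroxazide · Incubation – compound preincubation 1 h, IFN-gamma exposure 4 h, 37 °C, substrate 15 min · Also added – IFN-gamma stimulus, 3.0 ng/mL · Measured by – luciferase luminescence · Benchmarks – high control 300 µM nifuroxazide, low control DMSO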
Background: Reporter assays use an easily measured gene product as a stand-in for the process of interest.
Consider `Cc1ccc(C2=Nc3c(ccc4ccccc34)C(c3ccncc3)=NN2)cc1`, for which the inhibition was 60.4% (active).
As for `CCOC(=O)N1CCN(C(=O)CSc2nnc(-c3c[nH]c4ccccc34)n2CCOC)CC1`, the figure is 33.9% (inactive); as for `CCOC(=O)C(=CNc1cccc(C)n1)C(=O)OCC`, 32.5% (inactive).
For `COc1ccc(C(=O)Nc2ccccc2C(=O)N/N=C/c2ccccc2OC)cc1` the value was 0.25% (inactive); for `COC(=O)C1=CN(Cc2ccc(OC)c(OC)c2)C=C(C(=O)OC)C1c1cccs1`, 38.3% (active); for `COc1ccc(C2CC(c3cccs3)=NN2c2nc(C)c(C(C)=O)s2)cc1OC` (stereo not given), 20.8% (inactive).
Take `C[C@@H]1C[C@@H]2O[C@H]2/C=C\C=C\C(=O)Cc2c(Cl)c(O)cc(O)c2C(=O)O1`: the inhibition was 61% (active).
For `O=C(CCl)N(Cc1cccc([N+](=O)[O-])c1)c1cccc(Cl)c1`, the inhibition is 33.3% (inactive).
For `NS(=O)(=O)c1cccc(NC(=O)CSc2nc3ccccc3n2-c2ccccc2)c1` the value was 31.4% (inactive).
For `CCOC(=O)N1CCN(C(=O)C2CCN(c3ncnc4c3sc3cccc(F)c34)CC2)CC1` the value was 41.5% (active).

The term inhibition denotes the percentage by which the read-out fell short of the control.
